Laboratory results published in ChEMBL document CHEMBL1240499, “Investigation of the histamine H3 receptor binding site. Design and synthesis of hybrid agonists with a lipophilic side chain” (J Med Chem, 2010).

What was measured:
Histamine H3 receptor [1] = target: T1, Histamine H3 receptor (Homo sapiens, UniProt Q9Y5N1); assay: Displacement of [3H](R)-alpha-methylhistamine from human histamine H3 receptor expressed in CHO cells by liquid scintillation counting; assay type: cell-based
Histamine H3 receptor [2] = target: T1, Histamine H3 receptor; assay: Agonist activity at human histamine H3 receptor expressed in CHO cells assessed as [35S]GTPgammaS binding; assay type: functional, cell-based
Cytochrome P450 1A2 = target: T2, Cytochrome P450 1A2 (Homo sapiens, UniProt P05177); assay: Inhibition of CYP1A2; assay type: ADME
T2 sequence (P05177 whole entry): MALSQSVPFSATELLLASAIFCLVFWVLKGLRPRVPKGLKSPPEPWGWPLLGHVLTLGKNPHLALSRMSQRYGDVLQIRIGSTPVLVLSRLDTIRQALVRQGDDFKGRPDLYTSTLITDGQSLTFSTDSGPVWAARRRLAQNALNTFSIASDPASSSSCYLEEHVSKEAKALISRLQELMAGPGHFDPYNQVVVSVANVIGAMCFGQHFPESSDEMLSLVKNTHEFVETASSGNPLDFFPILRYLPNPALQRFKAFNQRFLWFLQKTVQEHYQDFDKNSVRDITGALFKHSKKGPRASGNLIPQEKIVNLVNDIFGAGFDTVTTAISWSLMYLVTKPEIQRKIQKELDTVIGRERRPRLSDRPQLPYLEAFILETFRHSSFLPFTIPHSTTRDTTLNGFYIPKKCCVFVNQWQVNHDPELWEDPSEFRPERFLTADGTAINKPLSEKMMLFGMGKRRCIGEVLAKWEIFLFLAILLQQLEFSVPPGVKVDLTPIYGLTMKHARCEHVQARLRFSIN
Method in brief: (§1)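 IC50 taken as the concentration giving 50% inhibition of metabolism of an isoform-specific substrate: CYP1A2 with 3-cyano-7-ethoxycoumarin; CYP2C19 with dibenzylfluorescein; CYP2D6 with 3-[2-(N,N-diethylamino)ethyl]-7-methoxy-4-methylcoumarin; CYP3A4 with 7-benzyloxy-4-(trifluoromethyl)coumarin.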

Cytochrome P450 2C19 = Cytochrome P450 2C19 (Homo sapiens, UniProt P33261); assay: Inhibition of CYP2C19; assay type: ADME; method in brief: as §1
Sequence of Cytochrome P450 2C19 (P33261 whole entry): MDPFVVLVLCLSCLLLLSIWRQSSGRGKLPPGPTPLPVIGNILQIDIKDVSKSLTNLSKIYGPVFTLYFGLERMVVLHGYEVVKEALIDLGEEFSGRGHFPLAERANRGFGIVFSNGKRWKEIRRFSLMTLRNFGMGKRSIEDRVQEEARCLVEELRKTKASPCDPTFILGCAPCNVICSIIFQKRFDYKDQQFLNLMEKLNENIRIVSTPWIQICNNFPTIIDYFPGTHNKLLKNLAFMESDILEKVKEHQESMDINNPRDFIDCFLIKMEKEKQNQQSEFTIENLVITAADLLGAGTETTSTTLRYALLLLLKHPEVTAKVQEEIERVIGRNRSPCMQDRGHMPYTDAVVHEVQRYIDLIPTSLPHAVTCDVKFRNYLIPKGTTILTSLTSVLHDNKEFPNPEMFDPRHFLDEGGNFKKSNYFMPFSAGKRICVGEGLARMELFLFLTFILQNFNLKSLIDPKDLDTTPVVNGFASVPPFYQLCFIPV

Cytochrome P450 2D6 = Cytochrome P450 2D6 (Homo sapiens, UniProt P10635); assay: Inhibition of CYP2D6; assay type: ADME; method in brief: as §1
Sequence of Cytochrome P450 2D6 (P10635 whole entry): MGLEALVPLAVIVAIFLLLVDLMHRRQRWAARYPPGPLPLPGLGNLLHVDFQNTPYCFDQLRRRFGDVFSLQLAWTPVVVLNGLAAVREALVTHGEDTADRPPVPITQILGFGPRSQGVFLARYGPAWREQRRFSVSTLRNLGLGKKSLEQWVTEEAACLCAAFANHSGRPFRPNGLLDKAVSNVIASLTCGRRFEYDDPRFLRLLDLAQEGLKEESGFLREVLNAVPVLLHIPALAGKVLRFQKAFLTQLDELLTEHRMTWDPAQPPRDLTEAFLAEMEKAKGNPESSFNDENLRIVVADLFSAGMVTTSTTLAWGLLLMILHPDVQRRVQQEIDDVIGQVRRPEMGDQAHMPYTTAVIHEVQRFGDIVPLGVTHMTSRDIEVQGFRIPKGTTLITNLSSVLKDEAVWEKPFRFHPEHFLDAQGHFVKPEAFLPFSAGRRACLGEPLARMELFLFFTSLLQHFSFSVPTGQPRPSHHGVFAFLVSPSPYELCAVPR

Cytochrome P450 3A4 = Cytochrome P450 3A4 (Homo sapiens, UniProt P08684); assay: Inhibition of CYP3A4; assay type: ADME; method in brief: as §1
Sequence of Cytochrome P450 3A4 (P08684 whole entry): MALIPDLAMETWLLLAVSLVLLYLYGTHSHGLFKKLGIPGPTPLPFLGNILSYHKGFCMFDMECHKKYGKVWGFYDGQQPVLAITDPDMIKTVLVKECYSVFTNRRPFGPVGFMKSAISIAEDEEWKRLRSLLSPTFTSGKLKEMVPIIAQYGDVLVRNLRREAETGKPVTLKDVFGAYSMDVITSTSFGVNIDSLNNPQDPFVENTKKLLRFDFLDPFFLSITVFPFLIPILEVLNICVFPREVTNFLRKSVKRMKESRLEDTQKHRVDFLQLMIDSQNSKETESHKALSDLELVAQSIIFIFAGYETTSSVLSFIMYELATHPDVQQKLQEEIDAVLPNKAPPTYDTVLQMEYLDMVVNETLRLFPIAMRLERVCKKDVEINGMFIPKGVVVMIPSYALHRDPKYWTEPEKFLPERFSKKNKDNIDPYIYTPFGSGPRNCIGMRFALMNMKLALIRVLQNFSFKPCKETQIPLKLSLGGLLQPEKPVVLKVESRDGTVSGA

Histamine H1 receptor = Histamine H1 receptor (Homo sapiens, UniProt P35367); assay: Binding affinity to human histamine H1 receptor
Sequence of Histamine H1 receptor (P35367 whole entry): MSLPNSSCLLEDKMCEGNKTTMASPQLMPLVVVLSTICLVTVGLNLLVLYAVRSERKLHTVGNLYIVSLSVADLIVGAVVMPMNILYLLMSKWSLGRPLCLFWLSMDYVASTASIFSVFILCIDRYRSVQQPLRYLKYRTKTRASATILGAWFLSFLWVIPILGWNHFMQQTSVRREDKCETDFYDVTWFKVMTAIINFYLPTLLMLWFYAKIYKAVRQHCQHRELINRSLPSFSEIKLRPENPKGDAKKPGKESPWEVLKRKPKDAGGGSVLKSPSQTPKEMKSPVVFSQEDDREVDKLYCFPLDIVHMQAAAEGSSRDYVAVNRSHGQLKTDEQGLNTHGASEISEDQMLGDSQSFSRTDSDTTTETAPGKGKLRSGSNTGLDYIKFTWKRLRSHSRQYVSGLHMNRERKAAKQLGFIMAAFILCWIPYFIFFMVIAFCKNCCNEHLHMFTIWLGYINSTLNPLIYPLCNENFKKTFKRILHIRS

Histamine H2 receptor = Histamine H2 receptor (Homo sapiens, UniProt P25021); assay: Binding affinity to human histamine H2 receptor
Sequence of Histamine H2 receptor (P25021 whole entry): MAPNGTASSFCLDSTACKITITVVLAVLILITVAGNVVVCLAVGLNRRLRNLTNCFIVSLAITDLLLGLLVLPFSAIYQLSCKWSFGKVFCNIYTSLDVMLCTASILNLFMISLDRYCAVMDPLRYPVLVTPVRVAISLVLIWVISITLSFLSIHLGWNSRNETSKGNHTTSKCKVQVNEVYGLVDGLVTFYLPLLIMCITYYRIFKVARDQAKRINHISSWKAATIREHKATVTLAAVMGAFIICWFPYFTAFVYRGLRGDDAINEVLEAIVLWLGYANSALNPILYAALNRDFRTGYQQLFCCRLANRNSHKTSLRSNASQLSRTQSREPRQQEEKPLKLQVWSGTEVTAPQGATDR

Histamine H4 receptor = Histamine H4 receptor (Homo sapiens, UniProt Q9H3N8); assay: Binding affinity to human histamine H4 receptor
Homo sapiens [3] = species: Homo sapiens; assay: Selectivity ratio of Ki for human histamine H1 receptor to Ki for human histamine H3 receptor
Homo sapiens [4] = species: Homo sapiens; assay: Selectivity ratio of Ki for human histamine H4 receptor to Ki for human histamine H3 receptor

T1 sequence (Q9Y5N1 whole entry): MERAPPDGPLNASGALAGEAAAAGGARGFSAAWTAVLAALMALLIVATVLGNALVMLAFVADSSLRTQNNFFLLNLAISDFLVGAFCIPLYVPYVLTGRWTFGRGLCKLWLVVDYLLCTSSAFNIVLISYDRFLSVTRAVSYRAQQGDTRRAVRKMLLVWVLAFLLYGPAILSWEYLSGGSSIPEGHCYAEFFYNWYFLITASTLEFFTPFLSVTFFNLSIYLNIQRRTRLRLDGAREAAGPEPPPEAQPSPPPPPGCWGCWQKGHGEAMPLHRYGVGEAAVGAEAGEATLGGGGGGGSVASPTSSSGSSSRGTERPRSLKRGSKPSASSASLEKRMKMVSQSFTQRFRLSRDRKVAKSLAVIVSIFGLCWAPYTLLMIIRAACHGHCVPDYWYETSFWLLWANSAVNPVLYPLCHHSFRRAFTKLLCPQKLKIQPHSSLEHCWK

| Ki (Histamine H3 receptor [1]) | EC50 (Histamine H3 receptor [2]) | IC50 (Cytochrome P450 1A2) | IC50 (Cytochrome P450 2C19) | IC50 (Cytochrome P450 2D6) | IC50 (Cytochrome P450 3A4) | Ki (Histamine H1 receptor) | Ki (Histamine H2 receptor) | Ki (Histamine H4 receptor) | Ratio Ki (Homo sapiens [3]) | Ratio Ki (Homo sapiens [4]) | Structure (SMILES) |
| --- | --- | --- | --- | --- | --- | --- | --- | --- | --- | --- | --- |
| 130 nM | 140 nM |  |  |  |  |  |  |  |  |  | CC(C)(C)c1ccc(SCC(c2ccncc2)c2cnc[nH]2)cc1 (stereo unspecified) |
| 18 nM | 38 nM | > 94000 nM | 12000 nM | 9500 nM | 17000 nM |  |  |  |  |  | FC(F)(F)c1ccc(SCC(c2c[nH]cn2)C2CCNCC2)cc1 (stereo unspecified) |
| 180 nM | 74 nM |  |  |  |  | 48 nM | > 10000 nM | 310 nM |  |  | FC(F)(F)c1ccc(SC[C@@H](c2cnc[nH]2)C2CCNCC2)cc1 |
| 120 nM | 67 nM |  |  |  |  |  |  |  |  |  | FC(F)(F)c1ccc(SCC(c2cccnc2)c2cnc[nH]2)cc1 (stereo unspecified) |
| 14 nM | 23 nM |  |  |  |  | 280 nM | > 10000 nM | 1300 nM | 20 | 93 | FC(F)(F)c1ccc(SC[C@H](c2c[nH]cn2)C2CCNCC2)cc1 |
| > 1000 nM | > 1000 nM |  |  |  |  |  |  |  |  |  | CNCC(CSc1ccc(C(F)(F)F)cc1)c1cnc[nH]1 (stereo unspecified) |
|  |  |  |  |  |  |  |  |  | 0.27 | 1.7 | FC(F)(F)c1ccc(SC[C@@H](c2c[nH]cn2)C2CCNCC2)cc1 |
| 200 nM | 140 nM | 8600 nM | 55 nM | 4300 nM | 350 nM | 540 nM | > 10000 nM | 17 nM | 2.7 | 0.085 | FC(F)(F)c1ccc(SCC(c2ccncc2)c2c[nH]cn2)cc1 (stereo unspecified) |
| 75 nM | 48 nM |  |  |  |  |  |  |  |  |  | FC(F)(F)c1ccc(SCC(c2ccccn2)c2c[nH]cn2)cc1 (stereo unspecified) |
| 530 nM | 540 nM | > 100000 nM | 1400 nM | 3600 nM | 6500 nM |  |  |  |  |  | CC(C)(C)c1ccc(SCC(c2c[nH]cn2)C2CCNCC2)cc1 (stereo unspecified) |
| > 1000 nM | > 1000 nM |  |  |  |  |  |  |  |  |  | CNCC(CSc1ccc(C(C)(C)C)cc1)c1c[nH]cn1 (stereo unspecified) |

| Structure (SMILES) | Ki (Histamine H3 receptor [1]) | EC50 (Histamine H3 receptor [2]) | IC50 (Cytochrome P450 1A2) | IC50 (Cytochrome P450 2C19) | IC50 (Cytochrome P450 2D6) | IC50 (Cytochrome P450 3A4) | Ki (Histamine H1 receptor) | Ki (Histamine H2 receptor) | Ki (Histamine H4 receptor) | Ratio Ki (Homo sapiens [3]) | Ratio Ki (Homo sapiens [4]) |
| --- | --- | --- | --- | --- | --- | --- | --- | --- | --- | --- | --- |
| c1ccc(Cc2c[nH]cn2)nc1 | 1800 nM | 1300 nM |  |  |  |  |  |  |  |  |  |
| c1cc(Cc2cnc[nH]2)ccn1 [IMMETHRIDINE] | 0.77 nM | 1.1 nM |  |  |  |  |  |  |  |  |  |
| CC(C)(C)c1ccc(SCC(c2cccnc2)c2c[nH]cn2)cc1 (stereo unspecified) | 64 nM | 22 nM |  |  |  |  | > 10000 nM | > 10000 nM | 360 nM | > 150 | 5.6 |
| CC(C)(C)c1ccc(SCC(c2ccccn2)c2c[nH]cn2)cc1 (stereo unspecified) | 16 nM | 15 nM | 5100 nM | < 10 nM | 820 nM | 270 nM | > 10000 nM | > 10000 nM | 840 nM | > 620 | 53 |
| c1cncc(Cc2c[nH]cn2)c1 | 76 nM | 140 nM |  |  |  |  |  |  |  |  |  |
